In ChEMBL document CHEMBL5104181, “Development of Hydrogen Sulfide-Releasing Carbonic Anhydrases IX- and XII-Selective Inhibitors with Enhanced Antihyperalgesic Action in a Rat Model of Arthritis” (J Med Chem, 2022):
Calls of active or inactive are those of the source. The calls are words filed in the database; no cut-off is given here.

How the values were obtained:
[1] = biological target: Carbonic anhydrase 2 (Homo sapiens, UniProt P00918); test: Inhibition of recombinant human CA2 pre-incubated for 15 mins by phenol red dye based stopped flow CO2 hydration assay
[2] = biological target: Carbonic anhydrase 12 (Homo sapiens, UniProt O43570); test: Inhibition of recombinant human CA12 pre-incubated for 15 mins by phenol red dye based stopped flow CO2 hydration assay
[3] = biological target: Carbonic anhydrase 9 (Homo sapiens, UniProt Q16790); test: Inhibition of recombinant human CA9 pre-incubated for 15 mins by phenol red dye based stopped flow CO2 hydration assay
[4] = biological target: Carbonic anhydrase 1 (Homo sapiens, UniProt P00915); test: Inhibition of recombinant human CA1 pre-incubated for 15 mins by phenol red dye based stopped flow CO2 hydration assay
[5] = biological target: Carbonic anhydrase 4 (Homo sapiens, UniProt P22748); test: Inhibition of recombinant human CA4 pre-incubated for 15 mins by phenol red dye based stopped flow CO2 hydration assay
[6] = test system: Liver; test: Induction of H2S release in rat liver microsomes assessed as half life of H2S release at 150 uM incubated for 90 mins by methylene blue based UV-Vis spectrophotometer analysis; assay type: functional; conditions: Homogenate, in the assay text read “rat liver homogenate” for “rat liver microsomes”
Outline: (§1)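 Rat liver homogenized 1/20 w/v in ice-cold 50 mM potassium phosphate pH 7.4, diluted further 1:10; compound 150 μM final (30 mM DMSO stock) in airtight vials at 37 °C, 0–90 min. H2S trapped with zinc acetate, proteins precipitated with TCA, then N,N-dimethyl-p-phenylenediamine/FeCl3; methylene blue A667 after 30 min at 25 °C; Na2S calibration 1–250 μM; compound-free baseline; triplicate.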

[7] = test system: Liver; test: Induction of H2S release in rat liver microsomes at 150 uM incubated for 90 mins by methylene blue based UV-Vis spectrophotometer analysis; assay type: functional; conditions: Homogenate, in the assay text read “rat liver homogenate” for “rat liver microsomes”; outline: as §1
[8] = test system: Rattus norvegicus; test: (§2) Antinociceptive activity against complete freund's adjuvant-induced arthritic Sprague-Dawley rat model assessed as reduction in mechanical hyperalgesia induced hypersensitivity at 10 to 30 mg/kg, po administered as single dose starting from day 14 post CFA injection and measured upto 75 mins by Paw pressure test; assay type: functional, organism-based; conditions: dose 10-30 mg/kg
[9] = test system: Liver; test: Induction of H2S release in rat liver microsomes assessed as Cmax of H2S release at 150 uM measured after 90 mins by methylene blue based UV-Vis spectrophotometer analysis; assay type: functional; conditions: Homogenate, in the assay text read “rat liver homogenate” for “rat liver microsomes”; outline: as §1
[10] = Toxicity in Sprague-Dawley rat model of complete freund's adjuvant-induced arthritis assessed as effect on neurological parameters at 30 mg/kg, po measured for 24 hrs by Irwin test; assay type: organism-based; conditions: in vivo
Outline: (§3)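 Single oral 30 mg/kg dose (1% CMC suspension) in CFA-arthritic Sprague Dawley rats; animals observed 24 h. Irwin screen in individual transparent cage scoring 26 autonomic, behavioral and neurological parameters; some signs recorded as present/absent, skin colour qualitatively, others semiquantitatively on observer scales (0 to +4, −4 to 0, or −4 to +4).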

[11] = test system: Rattus norvegicus; test: (§4) Antinociceptive activity against complete freund's adjuvant-induced arthritic Sprague-Dawley rat model assessed as reduction in spontaneous pain by measuring difference in weight tolerance on contralateral and ipsilateral paw administered orally as single dose starting from day 14 post CFA injection and measured after 30 to 45 mins by Incapacitance test; assay type: functional, organism-based; conditions: dose 1-30 mg/kg, route po, time lower 30.0 min, time upper […], DDE = dose-dependent effect
Outline: (§5)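 Sprague Dawley rats 200–250 g, CFA 50 μL intra-articular into left tibiotarsal joint on day 0 (saline controls). On day 14, single oral dose in 1% CMC (hybrids 1, 10, 30 mg/kg; single agents 13.23 or 17.71 mg/kg). Incapacitance apparatus, rats on hind paws on 65° inclined plane; Δ weight = contralateral minus ipsilateral load over time; 8 rats, two experimental sets, mean (SEM).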

[12] = test system: Rattus norvegicus; test: as §2, with “increase” for “reduction”, “weight tolerated on ipsilateral paw” for “mechanical hyperalgesia induced hypersensitivity”, “after 15 to 45” for “upto 75”; assay type: functional, organism-based; conditions: dose 10-30 mg/kg, time lower 15.0 min, time upper […]
[13] = Toxicity in Sprague-Dawley rat model of complete freund's adjuvant-induced arthritis assessed as effect on autonomical parameters at 30 mg/kg, po measured for 24 hrs by Irwin test; assay type: organism-based; conditions: in vivo; outline: as §3
[14] = Toxicity in Sprague-Dawley rat model of complete freund's adjuvant-induced arthritis assessed as effect on behavioral parameters at 30 mg/kg, po measured for 24 hrs by Irwin test; assay type: organism-based; conditions: in vivo; outline: as §3
[15] = test system: Liver; test: Induction of H2S release in rat liver microsomes assessed as Cmax of H2S release at 150 uM measured after 20 mins by methylene blue based UV-Vis spectrophotometer analysis; assay type: functional; conditions: Homogenate, in the assay text read “rat liver homogenate” for “rat liver microsomes”; outline: as §1
[16] = test system: Rattus norvegicus; test: as §4, with “paw at 13.23 mg/kg, po” for “paw”, “administered” for “administered orally”, “after 15 to” for “after”, “30” for “30 to 45”; assay type: functional, organism-based; conditions: time 15-30 min; outline: as §5
[17] = test system: Rattus norvegicus; test: Antinociceptive activity against complete freund's adjuvant-induced arthritic Sprague-Dawley rat model assessed as increase in weight tolerated on ipsilateral paw at 13.23 mg/kg, po administered as single dose starting from day 14 post CFA injection and measured after 15 to 45 mins by Paw pressure test; assay type: functional, organism-based; conditions: time lower 15.0 min, time upper […]
[18] = test system: Rattus norvegicus; test: Antinociceptive activity against complete freund's adjuvant-induced arthritic Sprague-Dawley rat model assessed as reduction in mechanical hyperalgesia induced hypersensitivity administered orally as single dose starting from day 14 post CFA injection and measured upto 75 mins by Paw pressure test; assay type: functional, organism-based; conditions: dose 1-30 mg/kg, route po, DDE = dose-dependent effect
[19] = test system: Rattus norvegicus; test: as §4, with “paw at 10 mg/kg, po” for “paw”, “administered” for “administered orally”, “upto 75” for “after 30 to 45”; assay type: functional, organism-based; outline: as §5

Chain of Carbonic anhydrase 12 (O43570 whole entry): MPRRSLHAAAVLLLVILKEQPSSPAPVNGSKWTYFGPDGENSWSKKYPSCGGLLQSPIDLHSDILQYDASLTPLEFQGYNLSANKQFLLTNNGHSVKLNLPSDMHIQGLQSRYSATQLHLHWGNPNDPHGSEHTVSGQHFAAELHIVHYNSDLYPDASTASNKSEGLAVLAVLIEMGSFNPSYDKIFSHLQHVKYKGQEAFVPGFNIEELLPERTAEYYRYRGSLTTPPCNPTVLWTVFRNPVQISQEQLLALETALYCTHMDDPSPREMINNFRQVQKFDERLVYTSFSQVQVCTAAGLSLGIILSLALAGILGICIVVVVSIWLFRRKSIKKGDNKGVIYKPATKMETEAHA
Chain of Carbonic anhydrase 4 (P22748 whole entry): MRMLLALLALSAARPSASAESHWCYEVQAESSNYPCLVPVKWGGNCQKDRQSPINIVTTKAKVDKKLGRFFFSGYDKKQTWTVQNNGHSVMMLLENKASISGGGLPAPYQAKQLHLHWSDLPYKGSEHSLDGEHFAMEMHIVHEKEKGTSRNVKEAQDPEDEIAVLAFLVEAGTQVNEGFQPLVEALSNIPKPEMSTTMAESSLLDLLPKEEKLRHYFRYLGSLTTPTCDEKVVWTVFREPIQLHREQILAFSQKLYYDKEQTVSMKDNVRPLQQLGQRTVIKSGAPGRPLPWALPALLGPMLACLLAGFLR
Chain of Carbonic anhydrase 1 (P00915 whole entry): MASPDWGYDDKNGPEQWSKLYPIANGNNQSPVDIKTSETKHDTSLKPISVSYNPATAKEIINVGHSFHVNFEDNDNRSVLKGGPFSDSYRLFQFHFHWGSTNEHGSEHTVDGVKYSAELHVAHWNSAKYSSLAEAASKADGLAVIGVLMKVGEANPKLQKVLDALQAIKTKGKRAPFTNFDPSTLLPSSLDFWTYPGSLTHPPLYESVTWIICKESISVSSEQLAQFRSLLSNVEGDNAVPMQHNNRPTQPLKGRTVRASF

Ki [1]	Ki [2]	Ki [3]	Ki [4]	Ki [5]	SMILES	T1/2 [6]	Activity [7]	Activity [8]	Cmax [9]	Activity [10]	Activity [11]	Activity [12]	Activity [13]	Activity [14]	Cmax [15]	Activity [16]	Activity [17]	Activity [18]	Activity [19]
3660 nM	12.9 nM	19.1 nM	7700 nM	1040 nM	NS(=O)(=O)c1ccc(CCN(Cc2ccc(Br)cc2)C(=O)c2ccc(-c3cssc3=S)cc2)cc1	–	–	–	–	–	–	–	–	–	–	–	–	–	–
589 nM	76.4 nM	50.3 nM	2210 nM	1590 nM	COc1ccc(CN(CCc2ccc(S(N)(=O)=O)cc2)C(=O)c2ccc(-c3cssc3=S)cc2)cc1	–	–	–	–	–	–	–	–	–	–	–	–	–	–
4830 nM	8.8 nM	40.3 nM	> 10000 nM	46.2 nM	N#Cc1ccc(CN(CCc2ccc(S(N)(=O)=O)cc2)C(=O)c2ccc(-c3cssc3=S)cc2)cc1	–	–	–	–	–	–	–	–	–	–	–	–	–	–
2480 nM	8 nM	2.4 nM	> 10000 nM	48 nM	NS(=O)(=O)c1ccc(CCN(Cc2csc3ccccc23)C(=O)c2ccc(-c3cssc3=S)cc2)cc1	4.3 min	Active	Active	7.9 µM	Non-Toxic	Dde	Active	Non-Toxic	Non-Toxic	–	–	–	–	–
218 nM	8.9 nM	18.6 nM	–	293 nM	COc1ccc(CN(CCc2ccc(S(N)(=O)=O)cc2)C(=O)c2ccc(-c3cssc3=S)cc2)cc1OC	–	–	–	–	–	–	–	–	–	–	–	–	–	–
661 nM	9.6 nM	126 nM	4390 nM	243 nM	NS(=O)(=O)c1ccc(CCN(CCc2ccccc2)C(=O)c2ccc(-c3cssc3=S)cc2)cc1	–	–	–	–	–	–	–	–	–	–	–	–	–	–
9650 nM	8.4 nM	46.2 nM	7210 nM	404 nM	CSc1ccc(CN(CCc2ccc(S(N)(=O)=O)cc2)C(=O)c2ccc(-c3cssc3=S)cc2)cc1	4.3 min	Active	Active	7.9 µM	Non-Toxic	Dde	Active	Non-Toxic	Non-Toxic	–	–	–	–	–
–	–	–	–	–	O=C(O)c1ccc(-c2cssc2=S)cc1	3.1 min	Active	–	–	–	–	–	–	–	12.1 µM	Active	Active	–	–
–	–	45.3 nM	–	–	NS(=O)(=O)c1ccc(CCNCc2cccc3ccccc23)cc1	–	–	–	–	–	–	–	–	–	–	–	–	–	–
2950 nM	7.7 nM	4.1 nM	6700 nM	4090 nM	COc1cc([N+](=O)[O-])ccc1CN(CCc1ccc(S(N)(=O)=O)cc1)C(=O)c1ccc(-c2cssc2=S)cc1	4.3 min	Active	–	7.9 µM	Non-Toxic	Dde	–	Non-Toxic	Non-Toxic	–	–	–	Dde	–
480 nM	9.7 nM	43 nM	–	4340 nM	NS(=O)(=O)c1ccc(CCN(Cc2ccccc2)C(=O)c2ccc(-c3cssc3=S)cc2)cc1	–	–	–	–	–	–	–	–	–	–	–	–	–	–
2970 nM	9.8 nM	24 nM	5510 nM	430 nM	NS(=O)(=O)c1ccc(CCN(Cc2ccc(Cl)cc2)C(=O)c2ccc(-c3cssc3=S)cc2)cc1	–	–	–	–	–	–	–	–	–	–	–	–	–	–
4460 nM	7 nM	15.6 nM	> 10000 nM	244 nM	NS(=O)(=O)c1ccc(CCN(Cc2cccc3ccccc23)C(=O)c2ccc(-c3cssc3=S)cc2)cc1	4.3 min	Active	Active	7.9 µM	Non-Toxic	–	Active	Non-Toxic	Non-Toxic	–	–	–	–	Active
60.4 nM	9.1 nM	28.7 nM	429 nM	523 nM	N#CCCN(CCc1ccc(S(N)(=O)=O)cc1)C(=O)c1ccc(-c2cssc2=S)cc1	–	–	–	–	–	–	–	–	–	–	–	–	–	–
600 nM	65.3 nM	46.3 nM	5320 nM	> 10000 nM	NS(=O)(=O)c1ccc(CCN(Cc2ccc(F)cc2)C(=O)c2ccc(-c3cssc3=S)cc2)cc1	–	–	–	–	–	–	–	–	–	–	–	–	–	–
919 nM	32.9 nM	36.6 nM	7450 nM	> 10000 nM	NS(=O)(=O)c1ccc(CCN(Cc2ccc([N+](=O)[O-])cc2)C(=O)c2ccc(-c3cssc3=S)cc2)cc1	–	–	–	–	–	–	–	–	–	–	–	–	–	–
995 nM	9.5 nM	22.7 nM	4260 nM	3410 nM	CN(C)c1ccc(CN(CCc2ccc(S(N)(=O)=O)cc2)C(=O)c2ccc(-c3cssc3=S)cc2)cc1	–	–	–	–	–	–	–	–	–	–	–	–	–	–
